Measurements from ChEMBL document CHEMBL1135651 (J Med Chem, 2002).
The source made the active and inactive calls. The calls are words filed in the database; no cut-off is given here.

Columns and labels:
Rattus norvegicus [1] = assay: The percentage growth of paw after injection of carrageneen at a dose of 10 mg/kg dose; format: functional
Outline: (§1)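 Wistar rats (250 g) given drug intraperitoneally, 10 or 30 mg/kg, from a 10 mg/mL DMSO solution. After 1 h, 0.1 mL 1% lambda carrageenan was injected into the right hind paw plantar region. At 3 h, rats were euthanized with nembutal (100 mg/kg) and paws cut at the ankle. Swelling was taken as % weight increase over the control paw. Mean ± SD, n = 6.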

Rattus norvegicus [2] = assay: The percentage growth of paw after injection of carrageneen at a dose of 30 mg/kg dose; format: functional; outline: as §1
Rattus norvegicus [3] = assay: The percentage growth of paw after injection of carrageneen at a dose of 30 mg/kg dose; Toxic; format: functional, organism-based; set-up: dose 30 mg/kg; outline: as §1
[4] = target: T1, Prostaglandin G/H synthase 2 (Homo sapiens, UniProt P35354); assay: The inhibitory activity against cyclooxygenase Prostaglandin G/H synthase 2 (COX-2) measured as PGE-2 production after stimulation by lipopolysaccharide (LPS) using human Whole blood assay
T1 sequence (P35354 whole entry): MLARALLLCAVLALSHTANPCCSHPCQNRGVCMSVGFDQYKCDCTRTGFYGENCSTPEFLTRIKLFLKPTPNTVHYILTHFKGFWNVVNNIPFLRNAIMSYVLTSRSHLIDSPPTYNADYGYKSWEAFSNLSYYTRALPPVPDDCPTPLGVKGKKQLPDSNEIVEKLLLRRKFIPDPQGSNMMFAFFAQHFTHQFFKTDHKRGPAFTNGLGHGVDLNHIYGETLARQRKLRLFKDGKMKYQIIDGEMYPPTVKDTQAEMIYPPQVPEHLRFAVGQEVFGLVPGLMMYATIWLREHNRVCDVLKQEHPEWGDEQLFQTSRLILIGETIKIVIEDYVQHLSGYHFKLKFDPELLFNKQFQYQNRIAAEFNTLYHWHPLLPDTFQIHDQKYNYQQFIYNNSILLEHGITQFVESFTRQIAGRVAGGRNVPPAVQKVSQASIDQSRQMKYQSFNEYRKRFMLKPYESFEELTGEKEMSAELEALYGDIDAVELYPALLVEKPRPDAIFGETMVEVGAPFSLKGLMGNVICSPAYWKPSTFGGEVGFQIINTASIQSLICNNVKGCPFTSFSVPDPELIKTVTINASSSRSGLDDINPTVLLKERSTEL

[5] = target: T2, Prostaglandin G/H synthase 1 (Homo sapiens, UniProt P23219); assay: The inhibitory activity against Prostaglandin G/H synthase 1 measured as TXB2 production after blood coagulation using human Whole blood assay
[6] = target: T3, Prostaglandin G/H synthase 2 (Homo sapiens) (UniProt P35354); assay: The inhibitory activity against cyclooxygenase Prostaglandin G/H synthase 2 (COX-2) measured as PGE-2 production after stimulation by lipopolysaccharide (LPS) using human Whole blood assay:NI means no inhibition
T3 sequence (whole entry): T1 sequence (P35354 whole entry)

[7] = target: T2, Prostaglandin G/H synthase 1; assay: The inhibitory activity against Prostaglandin G/H synthase 1 measured as TXB2 production after blood coagulation using human Whole blood assay: NI means no inhibition
Outline: (§2)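 Human whole blood; COX-1 activity read as TXB2 produced during blood coagulation. Each drug run in triplicate over 100 to 0.01 μM. IC50 calculated from the concentration series. No inhibition at 100 μM recorded as ni.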

[8] = target: T2, Prostaglandin G/H synthase 1; assay: The inhibitory activity against cyclooxygenase Prostaglandin G/H synthase 1 measured as TXB2 production after blood coagulation using human Whole blood assay: NI means no inhibition; outline: as §2

T2 sequence (P23219 whole entry): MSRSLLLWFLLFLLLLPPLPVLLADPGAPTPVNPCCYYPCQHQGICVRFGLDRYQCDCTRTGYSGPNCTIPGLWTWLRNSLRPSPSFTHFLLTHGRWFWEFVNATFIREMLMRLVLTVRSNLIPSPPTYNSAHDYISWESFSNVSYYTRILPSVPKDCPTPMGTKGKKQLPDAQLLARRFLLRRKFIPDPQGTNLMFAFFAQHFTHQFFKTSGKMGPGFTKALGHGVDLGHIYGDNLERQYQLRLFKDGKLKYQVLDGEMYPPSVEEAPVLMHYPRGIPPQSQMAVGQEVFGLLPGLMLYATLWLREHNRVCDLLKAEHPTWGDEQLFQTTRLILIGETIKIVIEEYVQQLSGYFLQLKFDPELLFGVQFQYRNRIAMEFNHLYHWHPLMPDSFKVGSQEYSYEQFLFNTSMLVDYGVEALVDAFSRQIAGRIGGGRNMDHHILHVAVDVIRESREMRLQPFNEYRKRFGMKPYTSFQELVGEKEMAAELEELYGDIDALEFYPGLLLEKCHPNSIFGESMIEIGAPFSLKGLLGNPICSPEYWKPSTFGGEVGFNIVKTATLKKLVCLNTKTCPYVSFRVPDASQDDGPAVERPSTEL

SMILES | Growth (Rattus norvegicus [1]) [%] | Growth (Rattus norvegicus [2]) [%] | also measured
O=S(=O)(Nc1ccncc1Oc1ccccc1)C(F)(F)F | 74.7 | 54.1 | 
CS(=O)(=O)Nc1ccncc1Oc1ccccc1 |  |  | Growth (Rattus norvegicus [3]): Toxic; IC50 [4]: 37.5 µM; IC50 [5]: 4.9 µM
CS(=O)(=O)Nc1ccc([N+](=O)[O-])cc1Oc1ccccc1 [NIMESULIDE] | 58 | 54 | 
CS(=O)(=O)Nc1cccnc1Oc1ccccc1 |  |  | inhibition [6]: inactive; inhibition [7]: inactive
CN(c1ccc([N+](=O)[O-])cc1Oc1ccccc1)S(C)(=O)=O | 84.6 | 65.6 | NI [8]: inactive
